Data set [1] in a line: Selectivity index, ratio of CC50 for HeLa cells to IC50 for HRV2. It counts as functional. Summed up: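 Computed as CC50 (HeLa, 72 h crystal violet viability) divided by IC50 (HRV-2 CPE inhibition in HeLa, 72 h), both in µg/mL.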
In a further data set the test system is rhinovirus A2. The data set can be described thus: Antiviral activity against HRV2 in HeLa cells by CPE assay. Also noted: unit not given here. It counts as functional. The method, boiled down:
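HRV-2 stock grown in HeLa cells. 1-day-old confluent HeLa monolayers were given compound in test medium (2% NCS) plus virus at MOI 0.01 after medium removal. CPE was scored 72 h post-infection by crystal violet uptake, with six uninfected and six infected untreated wells per plate and pleconaril as reference. IC50 was taken from mean dose-response curves of at least three separate experiments.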

Another data set concerns HeLa. The experiment in a line: Cytotoxicity against human HeLa cells. It counts as cell-based. Further details: unit not given here. Summed up: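 2-day-old confluent HeLa monolayers were exposed to serial 2-fold compound dilutions for 72 h at 37 °C, 5% CO2. Cells were fixed and stained with crystal violet formalin, and the dye was extracted and read at 550/630 nm. Viability was expressed as percent of the mean of six mock-treated controls. CC50 is the concentration cutting viability by 50%.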

The structures appear in SMILES notation.

On to `Cc1cc(CCCOc2c(C)cc(-c3cc(C(F)(F)F)cc(C(F)(F)F)c3)cc2C)on1`, for which the logSI in data set [1] was determined as 0. In addition, in the data set on rhinovirus A2, the logIC50 was 1.7. In the data set with HeLa, the logCC50 is 1.7.
As to `Cc1cc(CCCOc2c(C)cc(-c3cc(F)c(F)c(F)c3)cc2C)on1`, the logSI in data set [1] was 3.34. Also, the logIC50 in the data set on rhinovirus A2 is -1.46. Further, the logCC50 in the data set on HeLa is given as 1.88.
As for `Cc1ccc(C)c(-c2cc(C)c(OCCCc3cc(C)no3)c(C)c2)c1`, the logSI in data set [1] is recorded as 0.6. This compound displayed a logIC50 in the data set with rhinovirus A2 of 1.06. This compound also returned a logCC50 in the data set with HeLa of 1.7.
For `Cc1cc(CCCOc2c(C)cc(-c3cccc([N+](=O)[O-])c3)cc2C)on1` the same measures were 2.25, -1.47 and 0.79.
Regarding `Cc1cc(CCCOc2c(C)cc(-c3ccc(C)c(C)c3)cc2C)on1`, in data set [1], the logSI was found to be 1.97. In the data set with rhinovirus A2, this compound registered a logIC50 of -1.31. The compound also displayed a logCC50 in the data set on HeLa of 0.66.
For `Cc1cc(CCCOc2c(C)cc(-c3ccc(Br)cc3)cc2C)on1` the same measures were 0.85, -0.15 and 0.68.
Taken in the same sequence, the figures for `C=Cc1ccc(-c2cc(C)c(OCCCc3cc(C)no3)c(C)c2)cc1` were 3.2, -0.9 and 2.3.
Take `Cc1cc(CCCOc2c(C)cc(-c3ccc(F)cc3F)cc2C)on1`: in data set [1], the logSI came to 3.2. The compound further returned a logIC50 in the data set on rhinovirus A2 of -2.3. The compound also yielded a logCC50 in the data set with HeLa of 0.9.
Taken in the same sequence, the figures for `Cc1cc(CCCOc2c(C)cc(-c3ccccc3C)cc2C)on1` were 1.76, -1.09 and 0.66.
For `Cc1cc(CCCOc2c(C)cc(-c3noc(C(F)(F)F)n3)cc2C)on1` [PLECONARIL] the same measures were 2.8, -1.7 and 1.1.
For `Cc1cc(CCCOc2c(C)cc(-c3ccc(OC(F)(F)F)cc3)cc2C)on1` the same measures were 1, 0.05 and 1.03.
Regarding `Cc1cc(CCCOc2c(C)cc(-c3ccc(C=O)cc3)cc2C)on1`, the logSI in data set [1] was found to be 2.09. The compound further showed a logIC50 with rhinovirus A2 of -1.09. This compound also came in with a logCC50 in the data set on HeLa of 1.
For the compound `Cc1cc(CCCOc2c(C)cc(-c3cccc(F)c3)cc2C)on1`, the logSI in data set [1] is on record as 2.36. This compound yielded a logIC50 in the data set on rhinovirus A2 of -1.4. This compound also had a logCC50 with HeLa of 0.96.
On to `Cc1cc(CCCOc2c(C)cc(-c3ccc(C(F)(F)F)cc3)cc2C)on1`, for which, in data set [1], the logSI came out at 2.05. The compound also yielded a logIC50 with rhinovirus A2 of -0.97. For the same compound, in the data set with HeLa, the logCC50 stood at 1.08.
Regarding `CC(=O)c1ccc(-c2cc(C)c(OCCCc3cc(C)no3)c(C)c2)cc1`, the logSI in data set [1] is reported as 2.33. This compound displayed a logIC50 in the data set with rhinovirus A2 of -0.63. The same compound gave a logCC50 in the data set on HeLa of 1.7.
Taken in the same sequence, the figures for `Cc1cc(CCCOc2c(C)cc(-c3ccc(-c4ccccc4)cc3)cc2C)on1` were 0, 1.7 and 1.7.
For `Cc1cc(CCCOc2c(C)cc(-c3ccc(F)cc3)cc2C)on1` the same measures were 3.74, -2.05 and 1.7.
On to `Cc1cc(CCCOc2c(C)cc(-c3ccc(F)c(C)c3)cc2C)on1`, for which the logSI in data set [1] was determined as 3.1. This compound also showed a logIC50 in the data set with rhinovirus A2 of -1.82. This compound also had a logCC50 in the data set on HeLa of 1.28.
Turning to `Cc1cc(CCCOc2c(C)cc(-c3cccc(C(F)(F)F)c3)cc2C)on1`, the logSI in data set [1] is 2.32. This compound also yielded a logIC50 with rhinovirus A2 of -1.24. This compound returned a logCC50 in the data set on HeLa of 1.08.
In the case of `COc1cc(-c2cc(C)c(OCCCc3cc(C)no3)c(C)c2)cc(OC)c1OC`, the logSI in data set [1] was determined as 1.53. The logIC50 with rhinovirus A2 is listed as -0.54. In the data set with HeLa, the logCC50 was 1.
Taken in the same sequence, the figures for `Cc1cc(CCCOc2c(C)cc(-c3cccc4ccccc34)cc2C)on1` were 1.16, -0.2 and 0.96.

These data come from ChEMBL document CHEMBL1148737, “Quantitative structure-activity relationship studies of [(biphenyloxy)propyl]isoxazole derivatives. Inhibitors of human rhinovirus 2 replication” (J Med Chem, 2007).
